Source: the RNAGym collection of RNA variant scans (doi:10.1101/gad.245936.114)
Variants at the floor of the assay were thinned out.

B1: tRNA (parent)
chain: CUCUCGGUAGCCAAGUUGGUUUAAGGCGCAAGACUUUAAUUUAUCACUACGAAAUCUUGAGAUCGGGCGUUCGACUCGCCCCCGGGAGAUUUUUUCCUCGAGCAA

Variants of: B1
Experiment: nonsense suppression (GFP-seq) (ratio to wild type); higher = more function; SUP4oc tRNA, yeast GFP reporter sort-seq
How it was run: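 Raffinose/galactose medium with 80 mg/L adenine was used to grow yeast carrying genome-integrated tRNA variants (~3% random-mutation library), RFP, and a galactose-driven GFP ochre reporter. Cells went into GFP/RFP bins, which were Illumina-sequenced, and variants with ≥100 reads and ≥30 cells were scored. Nonsense suppression (GFPSEQ) is the per-bin median GFP/RFP weighted by estimated cell share and expressed relative to the unmutated parent tRNA.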
For C29A G65C U71G, the nonsense suppression was no more than 0.026. A30G G59C A60C showed a nonsense suppression of no more than 0.026. C29U U57A U63G showed a nonsense suppression of no more than 0.026. Work on G28C G59A yielded a nonsense suppression of no more than 0.026. G28U U35A showed a nonsense suppression of no more than 0.026. Variant A30U U55C A87C A89U has a nonsense suppression of 0.0456. With G26C C29G the nonsense suppression was 0.0685. G26U U71G G85U gave a nonsense suppression of no more than 0.026. With G28A U63C G85U the nonsense suppression was 0.0331. With G25U U63C C79A the nonsense suppression was no more than 0.026. Work on G26C G67A yielded a nonsense suppression of no more than 0.026. With C27G G66U the nonsense suppression was no more than 0.026. With G28A C82U the nonsense suppression was 1.15. For G26C U57A A89C, the nonsense suppression was no more than 0.026. For C27U U35A U58A G65A G78C, the nonsense suppression was no more than 0.026. With G26A G65A G86A the nonsense suppression was no more than 0.026. G26C U55C gave a nonsense suppression of 0.0525. G26C U55A showed a nonsense suppression of no more than 0.026. In the case of C27G C68G G84A, the nonsense suppression is reported as no more than 0.026. In the case of G26U A33G G78C G84A, the nonsense suppression is reported as no more than 0.026. A30C A31U gave a nonsense suppression of no more than 0.026. For A30U U63A, the nonsense suppression was 0.157. Variant G28U C79U has a nonsense suppression of no more than 0.026. With A30U C82G the nonsense suppression was no more than 0.026. Variant C29U U57G G85C has a nonsense suppression of no more than 0.026. A30G U76A gave a nonsense suppression of 0.043. C29G G78A gave a nonsense suppression of no more than 0.026. For A30U C64U, the nonsense suppression was no more than 0.026. A30U A54C showed a nonsense suppression of 0.0467. In the case of G28U A62G U63A A74C, the nonsense suppression is reported as no more than 0.026. For G28U U71G, the nonsense suppression was no more than 0.026. C27U U71C C77G gave a nonsense suppression of no more than 0.026. Work on G28A G66A yielded a nonsense suppression of 0.152. Variant G25C A30U has a nonsense suppression of 0.0299. With A30U C79U the nonsense suppression was 0.144. Work on A30U C79G yielded a nonsense suppression of no more than 0.026. Work on A30G C82U yielded a nonsense suppression of 0.0497. A30U A31U C80A showed a nonsense suppression of no more than 0.026. Variant C29G G32A G67U C75A has a nonsense suppression of no more than 0.026. G28C G73U showed a nonsense suppression of 0.0322. Work on C27G G73C yielded a nonsense suppression of no more than 0.026. A30G C75U gave a nonsense suppression of 1.19. Work on G28C A60U U70C yielded a nonsense suppression of no more than 0.026. Variant A30G G85A has a nonsense suppression of 0.793. With A30G G85C the nonsense suppression was no more than 0.026. With G25C A60G the nonsense suppression was 0.0619. In the case of A30G G78A, the nonsense suppression is reported as 0.101. For G25A U57C, the nonsense suppression was no more than 0.026. G28C gave a nonsense suppression of 1.17. For G28A, the nonsense suppression was 0.975. With C27G U58A U63A the nonsense suppression was no more than 0.026. For G26C C34U G61A C82A G85C G86A, the nonsense suppression was no more than 0.026. C27A C29A U71C C79U showed a nonsense suppression of no more than 0.026. Work on G28C C34A C68G A89U yielded a nonsense suppression of no more than 0.026. With G28C C34A C68G A89G the nonsense suppression was no more than 0.026. For G28C A33U C82U A89U, the nonsense suppression was no more than 0.026. G28U A33C U63A U71G showed a nonsense suppression of no more than 0.026. Work on C29G G59A C80G yielded a nonsense suppression of no more than 0.026. C29U A87G showed a nonsense suppression of 0.438. G25C showed a nonsense suppression of 0.185. For C27A A62C, the nonsense suppression was 0.349. G26U G69U C79U gave a nonsense suppression of no more than 0.026. With A30G G73A C75A the nonsense suppression was 0.318. With C29U A54U the nonsense suppression was 0.869. For C27G G32U C75A C81G G88C, the nonsense suppression was no more than 0.026. Work on C27U A30U G85C yielded a nonsense suppression of no more than 0.026. Work on G25U A60C yielded a nonsense suppression of no more than 0.026. In the case of C27G G28A, the nonsense suppression is reported as no more than 0.026. C29U U35C showed a nonsense suppression of 0.0545. In the case of G26U U70G C79U, the nonsense suppression is reported as no more than 0.026. G28C U63A gave a nonsense suppression of 0.225. G28C U63C showed a nonsense suppression of 0.114. Work on G25U U58G C68G yielded a nonsense suppression of no more than 0.026. Variant C29G G86A has a nonsense suppression of no more than 0.026. G28A A54C showed a nonsense suppression of 0.878. G28A A54U showed a nonsense suppression of 1.1. A30U G69U C80U gave a nonsense suppression of no more than 0.026. Variant C27U G65A has a nonsense suppression of 0.0374. With C27U G65U the nonsense suppression was no more than 0.026. In the case of C29U C79U G86A, the nonsense suppression is reported as no more than 0.026. For A30U A60G, the nonsense suppression was 0.27. With A30U A60U the nonsense suppression was 0.769. For C29U A60G, the nonsense suppression was 0.114. In the case of C29U A60U, the nonsense suppression is reported as 1.18. For C27A G59U, the nonsense suppression was no more than 0.026. For C27U U58A, the nonsense suppression was no more than 0.026. Work on A30U A60U C68U yielded a nonsense suppression of 0.0354. For C27A A87U, the nonsense suppression was no more than 0.026. For C27U G85A, the nonsense suppression was 0.207. For G26U C34U, the nonsense suppression was no more than 0.026. C29U showed a nonsense suppression of 1.07. C29A gave a nonsense suppression of 0.113. Variant C29G has a nonsense suppression of no more than 0.026. For G28A A31G G73C, the nonsense suppression was no more than 0.026. For A30U G85U, the nonsense suppression was 0.0315. With A30U G85A the nonsense suppression was 0.52. Work on A30C U70C yielded a nonsense suppression of no more than 0.026. Variant G28C G61C has a nonsense suppression of 0.386. A30U C68G gave a nonsense suppression of no more than 0.026. For A30U G69C C72U, the nonsense suppression was no more than 0.026. Work on C29G U55A yielded a nonsense suppression of no more than 0.026. Variant C29G C34G has a nonsense suppression of no more than 0.026. For C29G U58A, the nonsense suppression was no more than 0.026. C29U G85U gave a nonsense suppression of 0.0262. C29U G85A showed a nonsense suppression of 1.14. With G28C A60C the nonsense suppression was 0.235. For G25U G61A G67U, the nonsense suppression was no more than 0.026. C29U A30U gave a nonsense suppression of 0.124. Variant C29U A30C has a nonsense suppression of 0.196. C29U A30G showed a nonsense suppression of 1.1. Variant G25C U63A has a nonsense suppression of no more than 0.026. With C27A U55A G85A the nonsense suppression was no more than 0.026. C29U C77G showed a nonsense suppression of 0.0454. With C29U G59C the nonsense suppression was 0.0272. With G26C U57A G73A the nonsense suppression was no more than 0.026. A30U gave a nonsense suppression of 0.575. Work on A30G yielded a nonsense suppression of 1.11. In the case of G26C C29U G67U, the nonsense suppression is reported as no more than 0.026. For A30U A62G C81G, the nonsense suppression was no more than 0.026. In the case of G25C C77U C80G, the nonsense suppression is reported as no more than 0.026. C27G C77G showed a nonsense suppression of no more than 0.026. Work on G25U C56A G86U yielded a nonsense suppression of no more than 0.026. Work on G25A G59C U63C yielded a nonsense suppression of no more than 0.026. G25C A30G A33U gave a nonsense suppression of no more than 0.026. With C29A U55G the nonsense suppression was no more than 0.026. G25C C68U gave a nonsense suppression of 0.031. Variant G28C U57A has a nonsense suppression of 0.0447. With G28C U57C the nonsense suppression was 0.0349. With G28A A54C C68U the nonsense suppression was 0.18. With C29U G86C the nonsense suppression was 0.0331. With G25C C34A A87G the nonsense suppression was no more than 0.026. Work on G28A G84A yielded a nonsense suppression of no more than 0.026. Variant G26A U70A has a nonsense suppression of no more than 0.026. Variant C27G A87G has a nonsense suppression of 0.0273. In the case of C27U U55C C56A G88U, the nonsense suppression is reported as no more than 0.026. For C29A G73A, the nonsense suppression was no more than 0.026. G26A C27A gave a nonsense suppression of no more than 0.026. G26A C27G gave a nonsense suppression of no more than 0.026. Variant C29A A60G has a nonsense suppression of 0.0331. In the case of G28C U76C, the nonsense suppression is reported as 0.799. G25U G61A C82G G88U showed a nonsense suppression of no more than 0.026. Variant G28A A33G has a nonsense suppression of 0.161. In the case of G28A A33U, the nonsense suppression is reported as 0.0279. For A30G C83A, the nonsense suppression was no more than 0.026. A30U U58A gave a nonsense suppression of 0.89. For G26C U63G, the nonsense suppression was no more than 0.026. Variant C29U G73A has a nonsense suppression of 0.238. In the case of C29U G61A, the nonsense suppression is reported as 0.83. C29U G61C showed a nonsense suppression of 0.0261. In the case of C29U G61U, the nonsense suppression is reported as 0.754. Variant C29U U76C has a nonsense suppression of 0.772. With C29U U76A the nonsense suppression was 0.224. C27G A31G A54U U70C G84A gave a nonsense suppression of no more than 0.026. Work on C29U C83U yielded a nonsense suppression of 0.0384. For A30U G84U, the nonsense suppression was 0.423. A30G C64U showed a nonsense suppression of 0.0605. In the case of G28A C56G A89C, the nonsense suppression is reported as no more than 0.026. With G26U C64G the nonsense suppression was no more than 0.026. With A30U A31G the nonsense suppression was 0.25. Work on A30U A31U yielded a nonsense suppression of 0.035. Work on C29U A33U yielded a nonsense suppression of 0.0316. With A30U U76G the nonsense suppression was 0.0538. For C27A A33C G66U, the nonsense suppression was no more than 0.026. Variant G28A U35G G65U G73A C80U has a nonsense suppression of no more than 0.026. Variant G28C G78A has a nonsense suppression of 0.0288. Variant G28C G78C has a nonsense suppression of no more than 0.026. Variant A30G A31G A60U has a nonsense suppression of 0.726.
